# Measurements: ChEMBL document CHEMBL1127048, “A potent new class of kappa-receptor agonist: 4-substituted 1-(arylacetyl)-2-[(dialkylamino)methyl]piperazines” (J Med Chem, 1993)
# Key:
# Mus musculus [1] = test: In vivo antinociceptive activity was determined using mouse acetylcholine induced abdominal constriction test following subcutaneous administration; range (0.000033-0.000241); type: functional; conditions: Abdomen, sc
# How it was run: (§1)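 Mice given compound by subcutaneous injection, then challenged with acetylcholine to induce abdominal constrictions. Antinociceptive ED50 determined in mg/kg sc, with a bracketed range reported alongside.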
# Mus musculus [2] = test: In vivo antinociceptive activity was determined using mouse acetylcholine induced abdominal constriction test following subcutaneous administration; range (0.0003-0.002); type: functional; conditions: Abdomen, sc; how it was run: as §1
# [3] = In vitro agonist activity at kappa opioid receptor in rabbit vas deferens.
# Mus musculus [4] = test: In vivo antinociceptive activity was determined using mouse acetylcholine induced abdominal constriction test following subcutaneous administration; range (0.20-1.09); type: functional; conditions: Abdomen, sc; how it was run: as §1
# Mus musculus [5] = test: In vivo antinociceptive activity was determined using mouse acetylcholine induced abdominal constriction test following subcutaneous administration; range (0.01-0.02); type: functional; conditions: Abdomen, sc; how it was run: as §1
# Mus musculus [6] = test: In vivo antinociceptive activity was determined using mouse acetylcholine induced abdominal constriction test following subcutaneous administration; range (0.015-0.037); type: functional; conditions: Abdomen, sc; how it was run: as §1
# Mus musculus [7] = test: In vivo antinociceptive activity was determined using mouse acetylcholine induced abdominal constriction test following subcutaneous administration; range (0.03-0.08); type: functional; conditions: Abdomen, sc; how it was run: as §1
# Mus musculus [8] = test: In vivo antinociceptive activity was determined using mouse acetylcholine induced abdominal constriction test following subcutaneous administration; range (0.024-0.066); type: functional; conditions: Abdomen, sc; how it was run: as §1
# Mus musculus [9] = test: In vivo antinociceptive activity was determined using mouse acetylcholine induced abdominal constriction test following subcutaneous administration; range (0.059-0.173); type: functional; conditions: Abdomen, sc; how it was run: as §1
# Mus musculus [10] = test: In vivo antinociceptive activity was determined using mouse acetylcholine induced abdominal constriction test following subcutaneous administration; type: functional; conditions: Abdomen, sc; how it was run: as §1
# Mus musculus [11] = test: In vivo antinociceptive activity was determined using mouse acetylcholine induced abdominal constriction test following subcutaneous administration; range (0.012-0.032); type: functional; conditions: Abdomen, sc; how it was run: as §1
# Mus musculus [12] = test: In vivo antinociceptive activity was determined using mouse acetylcholine induced abdominal constriction test following oral administration; range (0.005-0.035); type: functional; conditions: Abdomen
# Mus musculus [13] = test: In vivo antinociceptive activity was determined using mouse acetylcholine induced abdominal constriction test following subcutaneous administration; range (0.00012-0.00045); type: functional; conditions: Abdomen, sc; how it was run: as §1
# Mus musculus [14] = test: In vivo antinociceptive activity was determined using mouse acetylcholine induced abdominal constriction test following subcutaneous administration; range (0.00027-0.00086); type: functional; conditions: Abdomen, sc; how it was run: as §1
# Mu-type opioid receptor = Mu-type opioid receptor (Rattus norvegicus, UniProt P33535); test: In vitro inhibitory activity against mu specific tissue of rat vas deferens; type: functional, tissue-based
# Mu-type opioid receptor, sequence (P33535 whole entry): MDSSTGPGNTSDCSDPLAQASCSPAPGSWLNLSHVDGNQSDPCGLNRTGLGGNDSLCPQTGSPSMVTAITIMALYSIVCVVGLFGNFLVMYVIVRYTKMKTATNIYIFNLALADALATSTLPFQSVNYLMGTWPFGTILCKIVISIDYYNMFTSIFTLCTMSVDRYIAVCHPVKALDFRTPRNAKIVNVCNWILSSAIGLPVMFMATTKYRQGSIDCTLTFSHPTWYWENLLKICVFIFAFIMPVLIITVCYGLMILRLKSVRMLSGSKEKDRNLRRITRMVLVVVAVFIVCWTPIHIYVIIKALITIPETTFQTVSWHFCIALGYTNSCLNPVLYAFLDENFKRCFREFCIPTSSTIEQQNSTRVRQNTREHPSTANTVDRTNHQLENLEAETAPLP
# Rattus norvegicus [15] = test: In vivo antinociceptive activity was determined using rat paw pressure test following subcutaneous administration; range (0.00058-0.0014); type: functional; conditions: sc
# [16] = molecular target: Kappa-type opioid receptor (Homo sapiens) (UniProt P41145); conditions: Oryctolagus cuniculus; Vas deferens
# Kappa-type opioid receptor (Homo sapiens), sequence (P41145 whole entry): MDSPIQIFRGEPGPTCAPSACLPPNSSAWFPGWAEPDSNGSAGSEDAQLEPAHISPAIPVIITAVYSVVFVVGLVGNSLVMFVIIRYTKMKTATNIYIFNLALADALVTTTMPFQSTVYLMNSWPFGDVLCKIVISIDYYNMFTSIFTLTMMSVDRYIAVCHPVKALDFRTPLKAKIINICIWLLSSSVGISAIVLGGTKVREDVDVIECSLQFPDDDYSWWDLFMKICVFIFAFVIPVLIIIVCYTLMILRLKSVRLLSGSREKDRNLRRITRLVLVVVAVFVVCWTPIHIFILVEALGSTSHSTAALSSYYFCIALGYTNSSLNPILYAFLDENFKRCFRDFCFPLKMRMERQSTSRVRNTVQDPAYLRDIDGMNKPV
# Mus musculus [17] = test: In vivo antinociceptive activity was determined using mouse acetylcholine induced abdominal constriction test following subcutaneous administration; range (0.002-0.007); type: functional; conditions: Abdomen, sc; how it was run: as §1
# Mus musculus [18] = test: In vivo antinociceptive activity was determined using mouse acetylcholine induced abdominal constriction test following subcutaneous administration; range (0.12-0.48); type: functional; conditions: Abdomen, sc; how it was run: as §1
# Mus musculus [19] = test: In vivo antinociceptive activity was determined using mouse acetylcholine induced abdominal constriction test following subcutaneous administration; range (0.007-0.018); type: functional; conditions: Abdomen, sc; how it was run: as §1
# Rattus norvegicus [20] = species on record: Rattus norvegicus; test: Agonistic/Antagonistic activity in rat vas deferens (RVD) at 10e-5 M; not active; type: functional
# Mus musculus [21] = test: In vivo antinociceptive activity was determined using mouse acetylcholine induced abdominal constriction test following subcutaneous administration; range (0.04-0.15); type: functional; conditions: Abdomen, sc; how it was run: as §1
structure (smiles),measurement,setting,value
COC(=O)N1CCN(C(=O)Cc2ccc(Cl)c(Cl)c2)C(CN2CC=CCC2)C1 (stereo not drawn),ED50,Mus musculus [1],0.096 µg/kg
O=C(Cc1ccc(Cl)c(Cl)c1)N1CCC2(CC1CN1CCCC1)OCCO2 (stereo not drawn),ED50,Mus musculus [2],1 µg/kg
same,IC50,[3],0.1 nM
CCCC(=O)N1CCN(C(=O)Cc2ccc(Cl)c(Cl)c2)C(CN2CCCC2)C1 (stereo not drawn),ED50,Mus musculus [4],410 µg/kg
COC(=O)N1CCN(C(=O)Cc2ccc(Cl)c(Cl)c2)C(CN(C)C)C1 (stereo not drawn),ED50,Mus musculus [5],16 µg/kg
COC(=O)N1CCN(C(=O)Cc2ccc(Cl)c(Cl)c2)C(CN2CCC(=O)C2)C1 (stereo not drawn),ED50,Mus musculus [6],23 µg/kg
CCC(=O)N1CCN(C(=O)Cc2ccc(Cl)c(Cl)c2)C(CN2CCCC2)C1 (stereo not drawn),ED50,Mus musculus [7],50 µg/kg
COC(=O)N1CCN(C(=O)Cc2ccc(Cl)c(Cl)c2)C(CN2CCC(O)C2)C1 (stereo not drawn),ED50,Mus musculus [8],44 µg/kg
COC(=O)/C=C1\CCN(CC2CN(C(=O)OC)CCN2C(=O)Cc2ccc(Cl)c(Cl)c2)C1 (stereo not drawn),ED50,Mus musculus [9],100 µg/kg
CCCOC(=O)N1CCN(C(=O)Cc2ccc(Cl)c(Cl)c2)C(CN2CCCC2)C1 (stereo not drawn),ED50,Mus musculus [10],680 µg/kg
C=CC(=O)N1CCN(C(=O)Cc2ccc(Cl)c(Cl)c2)C(CN2CCCC2)C1 (stereo not drawn),ED50,Mus musculus [11],20 µg/kg
COC(=O)N1CCN(C(=O)Cc2ccc(Cl)c(Cl)c2)C(CN2CCCC2)C1 (stereo not drawn),ED50,Mus musculus [12],12 µg/kg
same,ED50,Mus musculus [13],0.25 µg/kg
same,ED50,Mus musculus [14],0.52 µg/kg
same,IC50,Mu-type opioid receptor,> 10000 nM
same,ED50,Rattus norvegicus [15],0.93 µg/kg
same,pKB,[16],7.7
CN1CC[C@]23c4c5ccc(O)c4O[C@H]2[C@@H](O)C=C[C@H]3[C@H]1C5 [MORPHINE],ED50,Mus musculus [10],470 µg/kg
COC(=O)/C=C1/CCN(CC2CN(C(=O)OC)CCN2C(=O)Cc2ccc(Cl)c(Cl)c2)C1 (stereo not drawn),ED50,Mus musculus [17],4 µg/kg
O=CN1CCN(C(=O)Cc2ccc(Cl)c(Cl)c2)C(CN2CCCC2)C1 (stereo not drawn),ED50,Mus musculus [18],230 µg/kg
CCOC(=O)N1CCN(C(=O)Cc2ccc(Cl)c(Cl)c2)C(CN2CCCC2)C1 (stereo not drawn),ED50,Mus musculus [19],10 µg/kg
CC(=O)N1CCN(C(=O)Cc2ccc(Cl)c(Cl)c2)C(CN2CCCC2)C1 (stereo not drawn),IC50,Rattus norvegicus [20],Not Active
same,ED50,Mus musculus [21],80 µg/kg
